# Sampled rows, rich in hits. Any-hit rate of the full collection: about 4.1%.
# ROMK mod – modulates human ROMK potassium channel activity; B-score at 10 µM; 130,000 compounds, 2% hits; P48048; Tet-inducible ROMK, thallium flux fluorescence; actives lie on both sides;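 active means signal ratio slope over the read window, or its plate-corrected B-score, at least 3 SD from the plate mean, either direction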;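 further: B-score of the F/F0 ratio slope over 7 to 12 s after thallium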
# Autophagy mod – alters autophagy in cells. MEF GFP-LC3 puncta imaging; test concentration mostly 10 µM. calls only at 10 µM (by protocol). 190,000 compounds, 0.98% hits. AID 463193;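 active means percentage of spot-positive cells more than 3 SD above its plate mean, without a fluorescence outlier flag or 80% toxicity; inconclusive means no clear call, values can overlap the other calls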;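 further: spot-positive cell cutoff set from DMSO-treated cells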
# KCC2 mod – KCC2 (human) Cl- transport modulation. Q9H2X9. 190,000 compounds, 2.2% hits. AID 1456. B-score of Tl+ flux slope (higher = more flux/activation; lower = inhibition) at 10 µM. KCC2 cells, thallium flux FluoZin-2 fluorescence;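 active means thallium flux slope and its plate-corrected score both differing from the plate sample mean at a set confidence after two filtering rounds, in either direction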;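 further: slope of fluorescence scaled to starting intensity during 10 to 20 s after thallium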
# Redox H2O2 prof – compounds producing H2O2 with reducing agent – biochemical, NIH compound library profiling, artefact control for MLSCN library redox annotation, primary screen | DTT-dependent redox cycling H2O2, phenol red/HRP absorbance; 100% = 100 µM peroxide control, 0% = buffer | activation, % at 10 µM | 200,000 compounds, 0.03% hits | AID 878;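 active means activation of at least 50% relative to the plate's high and low controls in the primary single-dose screen; inactive means activation below 50%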;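 further: compound incubated with DTT at 0.8 mM final as the reducing agent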
# Dynein transport – blocks dynein driven cargo transport along microtubules; 3617.4 mouse cells, GR-EGFP nuclear translocation imaging; test concentration mostly 20 µM; stimulated with dexamethasone, 1 µM; active compounds read low; z-score, hits read low; 220,000 compounds, 0.47% hits;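 active means plate z-score of nuclear minus cytoplasmic receptor signal below a set negative limit, without overly bright fluorescence or cell loss, cut at about -3.5 in these data, passing the limit was not always enough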;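 further: z-score of nuclear minus cytoplasmic ring GR-EGFP intensity difference per well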
#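 Buffer or medium: tet-free, stripped-serum medium; Also added: dexamethasone, 1.0 µM final; Technique: high-content fluorescence imaging after fixation; Times: 48 h induction, 1 h compound, 30 min dex at 37 °C; Read-out: per-cell GR-EGFP intensity, nucleus versus surrounding cytoplasmic ring, well-averaged.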
# ROMK hit retest – retested hit modulating human ROMK potassium channel; normalized thallium flux (F/F0 slope) at 10 µM; shares compounds with ROMK mod; ROMK thallium flux, fluorescence ratio; active compounds read low; 3,000 compounds, 54% hits;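 active means Flux at 10 µM at least 3 SD below or above vehicle control mean in one or both replicates; inconclusive means no clear call, values can overlap the other calls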
# * = called active by the depositor; i = inactive; ? = inconclusive; · = no result given; + = active, no number; ! = not active in a repeat.
SMILES,ROMK mod,Autophagy mod,KCC2 mod,Redox H2O2 prof,Dynein transport,ROMK hit retest
CCCCn1c(=O)c(C(=O)Nc2cnccn2)c(O)c2ccccc21,·,i,0.78,1,2.5,·
COc1ccc(C(=O)c2nc3ccccc3n2C(C)C)cc1,-0.28,i,i,0,3.2,·
NC1=NC(=O)C(c2ccccc2)O1 (centres undefined),·,·,-0.12,·,·,·
CS(=O)(=O)N1CCN(C(=N)N[N+](=O)[O-])CC1,-2.6*,i,0.41,0,0.036,0.081
CCOc1cc(CNC(C)C(O)c2ccccc2)cc(Cl)c1OCC (centres undefined),-2.8*,i,1.6,0,0.15,0.059*
COc1ccc(Cc2c(O)[nH]c(=O)[nH]c2=O)c(OC)c1,-0.095,·,-0.16,·,0.27,·
CCN1CCN(Cc2ccc(OC(F)(F)F)cc2)CC1,·,i,-1.9,-2,0.42,·
C=CCN1C(=O)NC(=O)/C(=C/c2cc3c4c(c2)CCCN4CCC3)C1=O,-4.3*,i,-0.27,0,-0.13,0.056*
CC(C)NC(C)C(=O)C12CC3CC(CC(C3)C1)C2 (centres undefined),1.6*,i,-0.25,0,0.5,?
CCOC(=O)C1=C(N)Oc2cc(C)oc(=O)c2C12C(=O)N1c3c(cccc32)C(C)=CC1(C)C (centres undefined),·,i,0.02,1,2.6,·
CCOc1ccc(N2C(=O)NC(=O)/C(=C\c3cc(OC)c(OC)cc3[N+](=O)[O-])C2=O)cc1,·,i,0.5,0,-0.28,·
CC(C)(C)c1cc([N+](=O)[O-])cc(C(C)(C)C)c1O,·,i,0.053,-1,0.11,0.081
C[C@@H]1CC2(CCCC[N+]2(C)C)C[C@H]1C,1.6,i,1.8,0,-0.54,·
CN(C)c1ccc(/C=C2/C(=N\O)C3CCN2CC3)cc1,·,·,0.022,·,-0.25,·
CCOC(=O)c1c(-n2c(C)cc(/C=C3/C(=O)NC(=O)N(CC)C3=O)c2C)sc2c1CCCC2,·,i,·,-3,-0.69,·
O=c1[nH]c(=O)n(-c2ccccc2)c(O)c1/C=C1/C(c2ccccc2)=Nc2ccccc21,-5.4*,i,-0.88,0,0.51,0.055*
CC(=NCCC1=CCCCC1)c1c(O)n(-c2ccccc2)c(=O)[nH]c1=O,·,·,0.3,·,-0.051,·
CCC(=NCCOc1ccc(Cl)cc1)c1c(O)n(C)c(=O)n(C)c1=O,-3.1*,i,-0.24,1,0.1,0.066*
CC/C(=N\Nc1ccccc1)c1c(O)n(C)c(=O)n(C)c1=O,·,i,-0.36,0,-0.97,·
CCn1c(O)c(C=Nc2ccc(N3CCOCC3)c(Br)c2)c(=O)n(CC)c1=S,-5.3*,i,i,0,-0.31,0.079
Cn1cccc1/C=C1/C(=O)NC(=O)N(C(C)(C)C)C1=O,4.2*,·,0.47,·,0.027,0.082
C[C@@H]1O[C@@H](O[C@H]2C[C@@H](O)[C@]3(CO)[C@H]4[C@H](O)C[C@]5(C)[C@@H](C6COC(=O)C6)CC[C@]5(O)[C@@H]4CC[C@]3(O)C2)[C@H](O)[C@H](O)[C@H]1O (some centres undefined),·,i,0.77,-1,0.28,0.064*
OC(COCc1ccc(Cl)cc1)CN1CC=C(c2ccccc2)CC1 (centres undefined),-3.3*,i,-0.29,-1,-0.89,0.06*
COc1ccc(CN2C(=O)NC(=O)/C(=C\c3cc(OC)c(OC)c(OC)c3)C2=O)cc1,0.46,i,0.018,-2,-0.11,·
CCN(CC)c1ccc(/C=C2\C(=O)NC(=S)N(C)C2=O)o1,-6.3*,·,-4.6,·,-0.0048,0.028*
SMILES,ROMK mod,Autophagy mod,KCC2 mod,Redox H2O2 prof,Dynein transport,ROMK hit retest
COc1cccc(CCNCc2c(F)cccc2F)c1,-0.89,i,0.79,0,0.079,·
C1=C(c2c[nH]c3ccccc23)CCN(Cc2ccccc2)C1,-3.7*,i,0.43,-1,1.2,0.05*
O=c1[nH]c(=O)n(Cc2ccccc2Cl)c(O)c1/C=C1/C=CC=N1,2.6*,i,0.85,-2,0.17,?
CCCC(C)n1[nH]c(=O)c2c1NC(=O)CSC2c1ccc(OC)cc1 (centres undefined),2.3*,i,-0.1,0,1,?
COC1CC(OC2CCC3(C)C(CCC4C3CCC3(C)C(C5=CC(=O)OC5)C(OC(C)=O)CC43O)C2)OC(C)C1OC1OC(COC2OC(CO)C(O)C(O)C2O)C(O)C(O)C1O (centres undefined),·,·,0.62,·,-0.41,?
NP(=O)(Oc1ccccc1Cl)Oc1ccccc1Cl,-3.1*,i,-1.1,-2,-0.72,0.064*
CCCOc1ccccc1C1SCC(=O)Nc2c1c(=O)[nH]n2C(C)CCC (centres undefined),·,i,-0.26,0,0.66,·
CC1CN=C(Nc2ccc(F)c(Cl)c2)S1 (centres undefined),·,·,0.0062,·,0.02,·
CCOC(=O)C1=C(N)OC2=C(C(=O)CCC2)C12C(=O)N1c3c(ccc(C)c32)C(C)=CC1(C)C (centres undefined),-5.9*,i,-0.93,-1,-0.62,0.059*
CCN(CC)c1ccc(N=Cc2c(O)n(Cc3ccccc3)c(=O)[nH]c2=O)cc1,-8.3*,+!,-1.6,-2,1.7,0.049*
CCOC(=O)C1=C(N)Oc2cc(C)oc(=O)c2C12C(=O)N1c3c(cccc32)C(C)CC1(C)C (centres undefined),-4.8*,i,-0.57,-2,-0.24,0.06*
COc1ccc(CCNCc2ccc(SC)cc2)cc1,·,i,0.45,-3,0.054,0.062*
CCCCCCOc1ccc(CN2CCN(CC)CC2)cc1,-3.9*,i,-0.17,0,-0.97,0.06*
CCn1c(O)c(C=Nc2ccc(N3CCOCC3)cc2)c(=O)n(CC)c1=S,-6.6*,i,-0.07,0,-0.42,0.045*
CN1CC=C(c2c[nH]c3ccccc23)CC1,·,i,-0.057,-1,-0.93,·
CCOc1ccccc1-n1c(O)c(C=Nc2ccc(N(CC)CC)cc2)c(=O)[nH]c1=O,2.7*,i,-1.6,0,0.66,0.08
Cc1nc2c(c(=O)[nH]1)C(c1ccccc1Cl)c1c(c3ccccc3oc1=O)O2 (centres undefined),-0.03,·,-0.6,·,-0.26,·
CC(=O)Nc1ccccc1C(=O)OCc1ccccc1F,-0.37,i,-0.034,0,-0.038,·
CC1(C)C(=O)C=C[C@]2(C)[C@H]3CC[C@@]4(C)[C@H](c5ccoc5)OC(=O)[C@H]5O[C@]54[C@]3(C)[C@H](O)C[C@@H]12,1.4,i,0.13,1,-2.6,·
Nc1ccc(C2(c3ccc(N)cc3)CCCCC2)cc1,0.1,i,0.29,-1,2.1,·
C=CCn1c(O)c(/C=C2/C=CC=N2)c(=O)[nH]c1=O,·,i,0.027,1,-0.86,·
Clc1ccccc1CN1CCN(c2cccc3[nH]ccc23)CC1,0.1,·,·,·,0.39,·

# Bioassay records from PubChem BioAssay.
